Measured values from ChEMBL document CHEMBL1137646, “Intracellular metabolism and persistence of the anti-human immunodeficiency virus activity of 2',3'-didehydro-3'-deoxy-4'-ethynylthymidine, a novel thymidine analog” (Antimicrob Agents Chemother, 2007).
Activity calls are given as the source filed them. The calls are words filed in the database; no cut-off is given here.

Experiments:
[1] = tested on: Human immunodeficiency virus 1; test: Antiviral activity against 0.1 MOI HIV1 3B infected in human TZM-b1 cells assessed as inhibition of viral replication after 24 hrs by luciferase assay; format: functional, organism-based
Outline: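 TZM-bl cells in phenol red-free RPMI 1640 were infected with HIV-1 IIIB (MOI 0.1) at the time of adding drug at various concentrations, and drug and virus stayed together for 24 h. Lysate luciferase was measured with uninfected background subtracted, in quintuple wells. Inhibition was the mean signal relative to drug-free infected cells.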

[2] = Half life in plasma of HIV1-infected patient; format: ADME, cell-free; details: human
[3] = tested on: Human immunodeficiency virus 1; test: Antiviral activity against 0.1 MOI HIV1 3B in 24 hrs pretreated human TZM-b1 cells infected 0 hr post drug removal assessed as inhibition of viral replication at 0.18 uM measured 24 hrs postinfection by luciferase assay; format: functional; details: Human immunodeficiency virus 1, 3B
Outline: (§1)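 TZM-bl cells (kept in DMEM) were plated at 0.5 x 10^4 per well in phenol red-free RPMI 1640 and left to adhere 15-18 h at 37°C. They were then exposed to drug for 24 h with quintuple wells per concentration. Medium was changed to remove drug, and cells were infected with HIV-1 IIIB at MOI 0.1 at 0, 24 or 48 h after removal. Luciferase was read 24 h post-infection after subtracting the uninfected background. Inhibition is expressed relative to drug-free control wells.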

[4] = tested on: Human immunodeficiency virus 1; test: Antiviral activity against 0.1 MOI HIV1 3B in 24 hrs pretreated human TZM-b1 cells infected 24 hrs post drug removal assessed as inhibition of viral replication at 0.04 to 0.18 uM measured 24 hrs postinfection by luciferase assay; format: functional, organism-based; outline: as §1
[5] = tested on: Human immunodeficiency virus 1; test: Antiviral activity against 0.1 MOI HIV1 3B in 24 hrs pretreated human TZM-b1 cells infected 48 hrs post drug removal assessed as inhibition of viral replication at 0.04 to 0.18 uM measured 24 hrs postinfection by luciferase assay; format: functional, organism-based; outline: as §1
[6] = Half life in plasma of HIV1-infected patient administered as single dose; format: ADME, cell-free; details: human
[7] = tested on: Human immunodeficiency virus 1; test: Antiviral activity against 0.1 MOI HIV1 3B infected in human TZM-b1 cells assessed as inhibition of viral replication at 0.18 uM after 24 hrs by luciferase assay; format: functional; details: Human immunodeficiency virus 1, 3B, TZM-b1, 24 h
Outline: (§2)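 TZM-bl cells were plated at 0.5 x 10^4 per well in phenol red-free RPMI 1640 and allowed to adhere 15-18 h at 37°C. After a medium change, drug was added with quintuple wells per concentration, and cells were infected at the same time with HIV-1 IIIB at MOI 0.1. After 24 h, cells were lysed and luciferase was read minus the uninfected background. Values are percentage of mean luminescence in drug-free wells.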

[8] = tested on: Human immunodeficiency virus 1; test: Antiviral activity against 0.1 MOI HIV1 3B infected in human TZM-b1 cells assessed as inhibition of viral replication at 0.11 uM after 24 hrs by luciferase assay; format: functional; details: Human immunodeficiency virus 1, 3B, TZM-b1, 24 h; outline: as §2
[9] = tested on: Human immunodeficiency virus 1; test: Antiviral activity against 0.1 MOI HIV1 3B infected in human TZM-b1 cells assessed as inhibition of viral replication at 0.14 uM after 24 hrs by luciferase assay; format: functional; details: Human immunodeficiency virus 1, 3B, TZM-b1, 24 h; outline: as §2
RKO [10] = test: Induction of thymidylate kinase expression in human RKO cells expressing Tet-On gene after 48 hrs by Western blotting; format: functional, cell-based
Outline: (§3)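 Tet-On TMPK RKO cells were grown with doxycycline at 0, 50 or 3,000 ng/ml to induce TMPK. Expression was assessed by Western blotting with actin as the internal control.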

RKO [11] = test: Induction of thymidylate kinase expression in human RKO cells expressing Tet-On gene after 48 hrs by Western blotting relative to control; format: functional; outline: as §3
RKO [12] = test: Induction of 3-phosphoglycerate kinase expression in human RKO cells expressing Tet-On gene at 100 ng/ml after 72 hrs by Western blotting relative to control
CCRF-CEM [13] = test: Drug metabolism in human CEM cells assessed as radioactive zidovudine monophosphate accumulation at 2 uM after 2 hrs assessed per 10^6 cells; format: ADME, cell-based
Outline: (§4)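 CEM cells (2 x 10^7/ml) in RPMI 1640 with 10% dialyzed FBS were incubated at 37°C with 2 µM [3H]analog (75 mCi/mmol) and harvested at 2, 4, 8, 12, 16 and 24 h. Cells were washed in ice-cold PBS with 20 µM dipyridamole and extracted with 15% TCA. Neutralized extracts were separated on a Partisil SAX column with an H2O to 300 mM potassium phosphate gradient and radiometric detection, reported as pmol/10^6 cells, mean ± SD of three experiments.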

CCRF-CEM [14] = test: Drug metabolism in human CEM cells assessed as radioactive zidovudine diphosphate accumulation at 2 uM after 2 hrs assessed per 10^6 cells; format: ADME, cell-based; outline: as §4
CCRF-CEM [15] = test: Drug metabolism in human CEM cells assessed as radioactive zidovudine triphosphate accumulation at 2 uM after 2 hrs assessed per 10^6 cells; format: ADME, cell-based; outline: as §4
CCRF-CEM [16] = test: Drug metabolism in human CEM cells assessed as radioactive 2', 3'-didehydro-3'-deoxy-4'-ethynylthymidine monophosphate accumulation at 2 uM after 12 hrs assessed per 10^6 cells; format: ADME, cell-based; outline: as §4
CCRF-CEM [17] = test: Drug metabolism in human CEM cells assessed as radioactive 2', 3'-didehydro-3'-deoxy-4'-ethynylthymidine diphosphate accumulation at 2 uM after 12 hrs assessed per 10^6 cells; format: ADME, cell-based; outline: as §4
CCRF-CEM [18] = test: Drug metabolism in human CEM cells assessed as radioactive 2', 3'-didehydro-3'-deoxy-4'-ethynylthymidine triphosphate accumulation at 2 uM after 12 hrs assessed per 10^6 cells; format: ADME, cell-based; outline: as §4
CCRF-CEM [19] = test: Drug metabolism in human CEM cells assessed as radioactive zidovudine monophosphate accumulation at 2 uM assessed per 10^6 cells; format: ADME, cell-based; details: TDE = time-dependent effect; outline: as §4
CCRF-CEM [20] = test: Drug metabolism in human CEM cells assessed as radioactive zidovudine diphosphate accumulation at 2 uM assessed per 10^6 cells; format: ADME, cell-based; details: TDE = time-dependent effect; outline: as §4
CCRF-CEM [21] = test: Drug metabolism in human CEM cells assessed as radioactive zidovudine triphosphate accumulation at 2 uM assessed per 10^6 cells; format: ADME, cell-based; details: TDE = time-dependent effect; outline: as §4
CCRF-CEM [22] = test: Drug metabolism in human CEM cells assessed as radioactive 2', 3'-didehydro-3'-deoxy-4'-ethynylthymidine monophosphate accumulation at 2 uM assessed per 10^6 cells; format: ADME, cell-based; details: TDE = time-dependent effect; outline: as §4
CCRF-CEM [23] = test: Drug metabolism in human CEM cells assessed as radioactive 2', 3'-didehydro-3'-deoxy-4'-ethynylthymidine diphosphate accumulation at 2 uM assessed per 10^6 cells; format: ADME, cell-based; details: TDE = time-dependent effect; outline: as §4
CCRF-CEM [24] = test: Drug metabolism in human CEM cells assessed as radioactive 2', 3'-didehydro-3'-deoxy-4'-ethynylthymidine triphosphate accumulation at 2 uM assessed per 10^6 cells; format: ADME, cell-based; details: TDE = time-dependent effect; outline: as §4
CCRF-CEM [25] = test: Drug metabolism in human CEM cells assessed as radioactive stavudine monophosphate accumulation at 2 uM assessed per 10^6 cells; format: ADME, cell-based; details: TDE = time-dependent effect; outline: as §4
CCRF-CEM [26] = test: Drug metabolism in human CEM cells assessed as radioactive stavudine diphosphate accumulation at 2 uM assessed per 10^6 cells; format: ADME, cell-based; details: TDE = time-dependent effect; outline: as §4
CCRF-CEM [27] = test: Drug metabolism in human CEM cells assessed as radioactive stavudine triphosphate accumulation at 2 uM assessed per 10^6 cells; format: ADME, cell-based; details: TDE = time-dependent effect; outline: as §4
CCRF-CEM [28] = test: Stability in human CEM cells assessed as intracellular radioactive phosphorylated metabolite accumulation at 2 uM incubated for 24 hrs measured after 8 hrs of compound removal assessed per 10^6 cells; format: ADME, cell-based
Outline: (§5)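 CEM cells were loaded with 2 µM [3H]analog (75 mCi/mmol) for 24 h, washed, and resuspended in drug-free medium. Intracellular metabolites were then measured by SAX-HPLC with radiometric detection at 0, 2, 4, 8, 12 and 24 h after removal. Values are pmol/10^6 cells, mean ± SD of three experiments.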

CCRF-CEM [29] = test: Stability in human CEM cells assessed as intracellular radioactive triphosphate metabolite accumulation at 2 uM incubated for 24 hrs measured after 24 hrs of compound removal assessed per 10^6 cells; format: ADME, cell-based; outline: as §5
[30] = tested on: Human immunodeficiency virus 1; test: Antiviral activity against 0.1 MOI HIV1 3B infected in human TZM-b1 cells assessed as inhibition of viral replication at 0.13 uM after 24 hrs by luciferase assay; format: functional; details: Human immunodeficiency virus 1, 3B, TZM-b1, 24 h; outline: as §2
[31] = tested on: Human immunodeficiency virus 1; test: Antiviral activity against 0.1 MOI HIV1 3B in 24 hrs pretreated human TZM-b1 cells infected 24 hrs post drug removal assessed as inhibition of viral replication at 0.04 to 0.22 uM measured 24 hrs postinfection by luciferase assay; format: functional, organism-based
Outline: (§6)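 TZM-bl cells were plated in phenol red-free RPMI 1640, allowed to adhere 15–18 h at 37°C, then exposed to a range of drug concentrations for 24 h. Medium was changed to remove extracellular drug, and cells were infected with HIV-1 IIIB (MOI 0.1) at 0, 24 or 48 h after removal. Luciferase was read 24 h post-infection with uninfected-cell background subtracted, in quintuple wells, and expressed relative to no-drug wells.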

[32] = tested on: Human immunodeficiency virus 1; test: Antiviral activity against 0.1 MOI HIV1 3B infected in human TZM-b1 cells assessed as inhibition of viral replication at 0.02 uM after 24 hrs by luciferase assay; format: functional; details: Human immunodeficiency virus 1, 3B, TZM-b1, 24 h; outline: as §2
[33] = tested on: Human immunodeficiency virus 1; test: Antiviral activity against 0.1 MOI HIV1 3B in 24 hrs pretreated human TZM-b1 cells infected 48 hrs post drug removal assessed as inhibition of viral replication at 0.04 to 0.22 uM measured 24 hrs postinfection by luciferase assay; format: functional, organism-based; outline: as §6
[34] = tested on: Human immunodeficiency virus 1; test: Antiviral activity against 0.1 MOI HIV1 3B infected in human TZM-b1 cells assessed as inhibition of viral replication at 0.22 uM after 24 hrs by luciferase assay; format: functional; details: Human immunodeficiency virus 1, 3B, TZM-b1, 24 h; outline: as §2

Compound: Cc1ccnc2c1NC(=O)c1cccnc1N2C1CC1 [NEVIRAPINE]
- inhibition [1]: Dose-dependent effect
- half-life [2]: 30 h
- inhibition at 0.18 µM [3]: < 50%
- inhibition [4]: inactive
- inhibition [5]: inactive
- half-life [6]: 30 h
- inhibition at 0.18 µM [7]: 50%
- inhibition at 0.11 µM [8]: 50%
- inhibition at 0.14 µM [9]: 50%

Compound: C[C@H]1c2cccc(O)c2C(=O)C2=C(O)[C@]3(O)C(=O)C(C(N)=O)=C(O)[C@@H](N(C)C)[C@@H]3[C@@H](O)[C@@H]21.O [DOXYCYCLINE]
- Activity (RKO [10]): Dose-dependent effect
- fold change (FC) (RKO [11]): 5
- fold change (FC) (RKO [12]): 3

Compound: Cc1cn([C@H]2C[C@H](N=[N+]=[N-])[C@@H](CO)O2)c(=O)[nH]c1=O [ZIDOVUDINE]
- Activity (CCRF-CEM [13]): 90 pmol
- Activity (CCRF-CEM [14]): 90 pmol
- Activity (CCRF-CEM [15]): 90 pmol
- Activity (CCRF-CEM [16]): 18 pmol
- Activity (CCRF-CEM [17]): 18 pmol
- Activity (CCRF-CEM [18]): 18 pmol
- Activity (CCRF-CEM [19]): tde
- Activity (CCRF-CEM [20]): tde
- Activity (CCRF-CEM [21]): tde
- Activity (CCRF-CEM [22]): tde
- Activity (CCRF-CEM [23]): tde
- Activity (CCRF-CEM [24]): tde
- Activity (CCRF-CEM [25]): tde
- Activity (CCRF-CEM [26]): tde
- Activity (CCRF-CEM [27]): tde
- Stability (CCRF-CEM [28]): 2.33 pmol
- Stability (CCRF-CEM [29]): 0.14 pmol
- inhibition at 0.13 µM [30]: 50%
- inhibition [1]: Dose-dependent effect
- inhibition [31]: inactive
- inhibition at 0.02 µM [32]: 50%
- inhibition [33]: inactive
- inhibition at 0.18 µM [7]: 50%
- inhibition at 0.22 µM [34]: 50%
